Hits are enriched below; roughly 2% of the tested compounds scored in any of these assays.
GAA850 FXN act: FXN promoter activators, primary screen, cell-based, luciferase luminescence, HEK293 lucGAA850 | HEK293 lucGAA850 FXN promoter luciferase reporter, 24 h; percent of 10 µM SAHA response | activation, % at 6 µM | 0.56% of 360,000 active | AID 540364, 2011;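 active means activation above the average of all compounds screened plus 3 SD, cutoff fixed separately per campaign, cut at about 7.5% in these data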;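 further: 0% = DMSO wells and 100% = 10 µM SAHA wells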
Myeloid diff 2: induction of myeloid progenitor differentiation, primary screen, cell-based, flow cytometry, MLPCN library; ER-HoxA9 myeloid progenitors, lysozyme-GFP differentiation; calls only at 10 µM; AID 624256, 2012; 1% of 360,000 active;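 active means normalized GFP-positive differentiation at or above the plate's own cutoff, the solvent-only control mean plus 3 SD; inconclusive means no clear call, values can overlap the other calls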;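 further: cells exposed to compound for four days before flow analysis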
T cell modulator: modulators of CD8 T cell-vesicle binding, primary screen, mouse 2C CD8+ T cells, flow cytometry; 2C CD8+ T cell-vesicle binding; stronger effect = lower value; response (vesicle binding), % at 7 µM; 0.068% of 330,000 active; AID 2052, 2009;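 active means response, share of CD8 T cells binding vesicles, and their 90th percentile fluorescence all below set limits, cut at about 80% in these data, passing the limit was not always enough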;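 further: values below 100% mean blocked vesicle binding to the CD8+ T cells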
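Also added: QL9-peptide-loaded Drosophila micro-vesicles bearing Ld, ICAM-1 and B7-1; Test system: purified 2C TCR transgenic mouse naive CD8+ T cells; Measured by: cytometric PE anti-B7-1 and Alexa647 anti-CD8 signals after 1% paraformaldehyde fixation; Timing: binding step 1.5 h, 37 °C, antibody labelling 20 min, ice.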
NR2E3 ag-1: NR2E3 agonists in two-hybrid cells, primary screen, cell-based, luminescence, CHO-S, Gal4-NCOR/VP16-NR2E3. luciferase. inhibition of corepressor binding, % at 3.98 µM. 0.35% of 360,000 active;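 active means inhibition above the mean of all tested compounds plus 3 SD, cut at about 70% in these data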;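 further: 0% = DMSO with NR2E3 transfected cells and 100% = cells lacking NR2E3 construct; higher means lower luciferase signal from less NR2E3 corepressor binding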
Target sequence (Q9Y5X4 whole entry, looked up, the tested form may be a part): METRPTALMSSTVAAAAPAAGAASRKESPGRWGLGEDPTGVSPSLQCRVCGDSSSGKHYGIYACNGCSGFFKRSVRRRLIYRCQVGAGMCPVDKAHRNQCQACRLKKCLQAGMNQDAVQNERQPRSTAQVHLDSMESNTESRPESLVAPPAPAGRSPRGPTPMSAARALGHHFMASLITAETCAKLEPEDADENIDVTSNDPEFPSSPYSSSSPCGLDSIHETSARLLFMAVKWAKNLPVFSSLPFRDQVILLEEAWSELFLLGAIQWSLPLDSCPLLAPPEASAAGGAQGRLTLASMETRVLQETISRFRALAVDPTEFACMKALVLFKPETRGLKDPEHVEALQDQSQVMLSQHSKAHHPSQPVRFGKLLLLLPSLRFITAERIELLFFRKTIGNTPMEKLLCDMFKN
NR2E3 ag-2: inhibitors of NR2E3-RetCOR corepressor binding, primary screen, NR2E3 agonist project, biochemical, TR-FRET, GST-NR2E3, biotin-RetCOR; 1536-well; inhibition of corepressor binding, % at 4.78 µM; 0.12% of 320,000 active;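 active means percent inhibition above the cutoff of mean plus 3 SD of all tested compounds, set per screening campaign, cut at about 20% in these data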;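 further: 0% = DMSO wells and 100% = biotin wells as full block of FRET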
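Material: NR2E3–RetCOR corepressor complex / Incubation: Compound–protein incubation for 5 h at 4 °C / Dosing: compound at 4.8 µM, single dose / Detection: time-resolved FRET / Benchmarks: high control biotin, low control 0.6% DMSO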
NR2E3 ag conf: NR2E3 agonist confirmation in cells, cell-based, luminescence, CHO-S two-hybrid | shares compounds with NR2E3 ag-1 | inhibition, % at 3.98 µM | 51% of 2,300 active | CHO-S mammalian two-hybrid NR2E3-NCOR, luciferase luminescence;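 active means average inhibition above a cutoff equal to the mean inhibition of all tested compounds plus one SD, cut at about 70% in these data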;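 further: 0% = DMSO in NR2E3 cells and 100% = DMSO in cells lacking NR2E3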
GAL4-VP16 luc: GAL4-VP16 reporter modulators, confirmation, counter-screen for NR2E3 agonist project, cell-based, luminescence, CHO-S, high throughput | shares compounds with NR2E3 ag-1 | 29% of 2,300 active | AID 624379, 2012 | inhibition, % at 3.98 µM | CHO-S GAL4-VP16 luciferase reporter;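 active means mean inhibition above a cutoff equal to the average over all tested compounds plus one standard deviation, cut at about 70% in these data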;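 further: luciferase from a UAS reporter driven by GAL4-VP16 transactivation; 0% = DMSO with VP16-transfected cells and 100% = DMSO with cells lacking VP16; higher means less reporter light so more repression of VP16 activity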
* marks the source's active call; other numbers are inactive results; i = inactive; ? = inconclusive; / = not tested or not shown.

SMILES | GAA850 FXN act | Myeloid diff 2 | T cell modulator | NR2E3 ag-1 | NR2E3 ag-2 | NR2E3 ag conf | GAL4-VP16 luc
Cc1onc(-c2c(F)cccc2Cl)c1C(=O)Nc1nccs1 | 0.2 | i | 129.8 | -12.7 | 0.2 | / | /
O=C(c1cc(COc2ccc3ncccc3c2)on1)N1CCC[C@H]1CO | -0.4 | i | 354.6 | 80.6* | 3.8 | 38.5 | 51.0
CC1(C(=O)Nc2cccc(Oc3ccccc3)c2)CCN1Cc1cccc2c1OCO2 (configuration not stated) | 3.9 | i | / | 15.7 | / | / | /
Cc1c(C(=O)Nc2ccc(Oc3ccccc3)cc2)sc2nc3n(c(=O)c12)CCC3 | -0.4 | i | 159.2 | 69.7 | -2.0 | 87.2* | 54.2
CCCC(=O)c1ccc(N2CCN(C(=O)c3ccccc3Br)CC2)c(F)c1 | -1.0 | i | 229.7 | 83.6* | 0.5 | 73.7* | 67.7
Cc1c(C(C)NC(=O)c2cc(COc3cccc4cnccc34)on2)cnn1C (configuration not stated) | -2.6 | i | 335.6 | 72.1* | 2.6 | 53.2 | 60.5
Cn1c(-c2ccccc2)c(C(=O)CCl)c2ccccc21 | -1.4 | ? | / | 47.8 | / | -17.2 | 10.2
Cc1nc2ccccc2n1Cc1ccccc1 | 1.2 | i | 168.1 | 10.7 | 1.6 | / | /
Cc1c(N2C(=O)c3ccc(Br)cc3C2=O)c(=O)n(-c2ccccc2)n1C | -0.4 | i | 421.6 | -7.0 | 4.1 | / | /
CC(=O)c1cn(CCOc2cc(C)ccc2C)c2ccccc12 | -2.6 | ? | 377.3 | 90.3* | 8.9 | 93.4* | 83.3*
Cc1cc(SCn2nnc3ccccc3c2=O)nc2ccccc12 | 2.5 | i | 158.8 | -9.6 | -4.1 | / | /
Cc1cc(C)n(CCNC(=O)[C@H]2O[C@@H](n3ccc(=O)[nH]c3=O)[C@H](O)[C@@H]2O)n1 | / | i | / | 16.4 | / | / | /
Cc1cc(=O)[nH]c(SCC(=O)Nc2cccc(S(=O)(=O)N3CCOCC3)c2)n1 | 0.5 | i | 452.8 | 22.1 | 4.0 | / | /
O=C(CN1C(=O)C2CC=CCC2C1=O)Nc1ccc(F)cc1F (configuration not stated) | 2.1 | i | 357.2 | 21.5 | 2.9 | / | /
O=C(CNS(=O)(=O)c1ccc(F)cc1)N1CCCC1 | 2.2 | i | 836.5 | -17.7 | -0.2 | / | /
CCC(C)NS(=O)(=O)c1ccc(S(=O)(=O)N2CCCC3(CCCCC3)C2)cc1 (configuration not stated) | -3.0 | i | 335.7 | 85.2* | -4.6 | 89.5* | 73.3*
CCCc1c(-c2cccc(Cl)c2)ncn1CCc1ccccc1OC | / | i | / | -38.6 | / | / | /
CCOC(=O)c1cc2c(c(-c3ccccc3)n1)[C@H](CCO)N(S(=O)(=O)C(C)(C)C)C2 | -0.7 | i | / | -33.7 | / | / | /
COc1ccc(Nc2nc(N3CCCC3)c3ccccc3n2)cc1 | 1.2 | i | 449.9 | 50.9 | 7.0 | 50.5 | 29.8
Cc1ccc(Cc2c(-c3ccc(F)cc3)nc3ccc(Br)cn23)cc1 | / | i | / | -38.9 | / | / | /
CCOc1cc(/C=N/Nc2ccccc2Cl)ccc1OCC(=O)O | 1.3 | i | 370.6 | -16.0 | -1.6 | / | /
CC(C)(C)c1ccc(-c2noc(CCC(=O)NCc3ccco3)n2)cc1 | -13.5 | i | 304.4 | 76.7* | 4.4 | 74.0* | 79.3*
O=C(NCc1cccnc1)/C(=C/c1ccc(-c2ccc(Cl)cc2)o1)S(=O)(=O)c1ccccc1 | -8.1 | / | 261.8 | 89.9* | -0.8 | 47.4 | -31.5
COc1cccc(NC(=O)Nc2nc(SC)ns2)c1 | 1.9 | i | 113.2 | -117.6 | -0.4 | / | /

Screening results as filed in PubChem BioAssay.
